CHRM4 PAM: human M4 muscarinic receptor positive allosteric modulators, primary screen, CHO-K1 cells, Fluo-8 calcium fluorescence; Muscarinic acetylcholine receptor M4 (Homo sapiens), P08173; CHO-K1 hM4/Gqi5, ACh EC20; 0% = ACh EC20, 100% = maximal ACh; activation, % at 3 µM; actives 0.4% (n = 360,000);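 active means activation above its plate's cutoff, the mean activation of sample wells plus 3 SD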
Target sequence (P08173 whole entry, looked up): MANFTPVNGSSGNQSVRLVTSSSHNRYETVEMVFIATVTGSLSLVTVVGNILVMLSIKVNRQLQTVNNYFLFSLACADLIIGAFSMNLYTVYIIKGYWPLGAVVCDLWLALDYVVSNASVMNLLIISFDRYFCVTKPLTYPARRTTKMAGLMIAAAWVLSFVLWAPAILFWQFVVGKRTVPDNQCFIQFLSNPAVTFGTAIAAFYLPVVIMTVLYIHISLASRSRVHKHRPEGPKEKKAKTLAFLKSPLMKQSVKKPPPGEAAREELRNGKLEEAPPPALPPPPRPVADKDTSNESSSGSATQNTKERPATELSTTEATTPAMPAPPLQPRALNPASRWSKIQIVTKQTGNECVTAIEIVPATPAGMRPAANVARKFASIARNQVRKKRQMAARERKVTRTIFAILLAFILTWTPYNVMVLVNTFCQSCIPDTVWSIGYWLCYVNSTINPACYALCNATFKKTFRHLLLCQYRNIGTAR
M5 ag: human M5 muscarinic receptor agonists, primary screen, CHO-K1 cells, Fluo-8 calcium fluorescence | activation, % at 3 µM | AID 624037, 2012 | CHO-K1 hM5 cells; 0% DMSO wells, 100% maximal acetylcholine response | actives 0.19% (n = 360,000) | Muscarinic acetylcholine receptor M5 (Homo sapiens), P08912;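 active means activation above the run's mean over test compounds plus 3 SD, cut at about 23% in these data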;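 further: signal is peak over basal fluorescence ratio across the kinetic read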
M4 ag: human M4 muscarinic receptor agonists, primary screen, CHO-K1 cells, Fluo-8 calcium fluorescence. Muscarinic acetylcholine receptor M4 (Homo sapiens), P08173. CHO-K1 hM4/Gqi5; vehicle 0%, full acetylcholine response 100%. activation, % at 3 µM. actives 0.14% (n = 360,000). AID 624127, 2012;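 active means activation above the run mean over all test wells plus 3 SD, cut at about 32% in these data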;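 further: peak over basal fluorescence ratio per well then scaled between controls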
M4 antag: human M4 muscarinic receptor antagonists, primary screen, CHO cells, Fluo-8 calcium fluorescence. Muscarinic acetylcholine receptor M4 (Homo sapiens), P08173. CHO-hM4 cells, ACh EC80. inhibition, % at 3 µM. actives 0.73% (n = 360,000). AID 624125, 2012;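 active means inhibition above its plate's cutoff, the mean inhibition of sample wells plus 3 SD, cut at about 27% in these data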
CHRM5 PAM: human M5 muscarinic receptor positive allosteric modulators, primary screen, CHO-K1 cells, Fluo-8 calcium fluorescence | Muscarinic acetylcholine receptor M5 (Homo sapiens), P08912 | CHO-K1 hM5, ACh EC20 PAM; 0% = ACh EC20, 100% = ACh EC100 | activation, % at 3 µM | actives 0.3% (n = 360,000) | AID 624038, 2012;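 active means activation above the run cutoff, the mean activation of all test compounds plus 3 SD, cut at about 18% in these data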
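System: CHO-K1 hM5 cells. Reagent: acetylcholine, EC20 level. Compound dosing: single dose, 3 µM nominal final test concentration. Timing: Post-acetylcholine fluorescence recording 140 s. Detection: Fluo-8 calcium fluorescence. Read-out: % activation, ACh-normalized. Benchmarks: ACh EC20 and EC100 wells. Repeats: singlicate, one well per test compound.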
CHRM5 antagonist: human M5 muscarinic receptor antagonists, primary screen, CHO cells, Fluo-8 calcium fluorescence; Muscarinic acetylcholine receptor M5 (Homo sapiens), P08912; CHO-hM5 cells, ACh EC80; inhibition, % at 3 µM; actives 0.59% (n = 360,000); AID 624040, 2012;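 active means inhibition above a per-plate cutoff, the mean of that plate's test compounds plus 3 SD, cut at about 27% in these data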
A number is an active result; - = inactive. The list is not random: actives were taken first. Their share in the collection is about 1.9%.

SMILES	CHRM4 PAM	M5 ag	M4 ag	M4 antag	CHRM5 PAM	CHRM5 antagonist
O=C(C[n+]1cc(-c2ccccc2)n2c1CCC2)Nc1nc(-c2ccc(F)cc2)cs1	-	-	-	-	-	-
Cc1ccccc1C(=O)NN1C(=O)CSC1=S	-	-	-	-	-	-
CCCCCC(=O)OCc1ccc(C2=CC(=O)CC(C)(C)C2=O)cc1	-	-	-	-	-	-
Cc1ccc(S(=O)(=O)N2CCC(C)CC2)cc1[N+](=O)[O-]	-	-	-	-	-	-
COc1ccccc1-c1c(C(F)(F)F)oc2cc(OC(=O)c3ccc([N+](=O)[O-])cc3)ccc2c1=O	21	-	-	-	-	-
O=S(=O)(Nc1cccc2cccnc12)c1ccccc1	-	-	-	42	-	-
Cc1ccc(N(C(=O)CS(=O)CC(=O)Nc2ccc(F)cc2)C(C(=O)NC2CCCCC2)c2ccco2)cc1 (stereo unspecified)	-	-	-	-	-	-
COc1cc2c(cc1OC)CN(C(=O)c1cccc(S(=O)(=O)N(C)C)c1)CC2	-	-	-	29	-	-
CCOC(=O)c1ccc(NC(=O)c2nc[nH]c2C(=O)NCCCNC(=O)c2[nH]cnc2C(=O)Nc2ccc(C(=O)OCC)cc2)cc1	-	-	-	-	-	-
CCN(CC)CCCOC(=O)C(c1ccccc1)c1ccccc1	-	-	-	91	-	98
COc1ccc(N2CCN(S(=O)(=O)c3cn(C)cn3)CC2)cc1	-	-	-	-	-	-
O=C(NC(=S)NNC(=O)c1ccccc1O)c1ccccc1	-	-	-	-	-	-
C[N+](=O)C1C(=O)Nc2ccccc21 (stereo unspecified)	-	-	-	-	-	-
CCOc1ccccc1Oc1c(C)oc2c(CN3CCN(CCO)CC3)c(O)ccc2c1=O	-	-	-	-	-	-
CC(=O)Nc1ccc(NC(=S)NC(=O)C2CC2)cc1	25	-	-	-	-	-
CC(C)[C@H](NC(=O)c1ccccc1F)C(=O)NC1CCCCCCC1	-	-	-	-	-	-
COc1cccc(-c2cc(C(=O)N3CCN(c4ncccn4)CC3)c3ccccc3n2)c1	-	-	-	-	-	-
CN1C[C@@H]2C(c3ccccc3)C3(c4cccnc4)CC2(C3)[C@H]1c1ccccc1 (stereo partly specified)	-	-	-	57	-	31
CCOC(=O)c1ccc(Oc2c(C)oc3c(CN4CCN(C)CC4)c(O)ccc3c2=O)cc1	-	-	-	33	-	-
CCC(NC(=S)NCc1ccc(F)cc1)c1ccc(C(C)C)cc1 (stereo unspecified)	-	-	-	82	-	-
COc1ccccc1C(=O)Nc1ccc(-c2nnc(SCC(=O)O)n2C)cc1	-	-	-	37.3	-	-
OCC1(Cc2ccccc2)CCCN(Cc2ccc(-c3ccco3)cc2)C1 (stereo unspecified)	-	-	-	-	-	-
Fc1ccc(NC(=S)NC2CCN(Cc3ccccc3)CC2)cc1	-	-	-	-	-	-
Cc1snc(SCc2ccc(F)cc2)c1C#N	18	-	-	-	-	-
COc1ccc(Cc2nnc(NC(=O)CSc3ccccc3)s2)cc1OC	-	28	-	-	-	-
S=C1NC[C@H](Cc2ccccc2)N1CC1CCN(CCCCc2ccccc2)CC1	-	-	-	28	-	-
OC(CCN1CC2CCC(CC2)C1)(Cc1ccccc1)c1ccco1 (stereo unspecified)	-	-	-	34.3	-	27.1
CCCCNC(=O)CN1C(=O)CSc2ccc(S(=O)(=O)N3CCOCC3)cc21	-	-	-	-	-	-
C=CCNC(=O)NC(=O)COC(=O)CNS(=O)(=O)c1ccc(F)c(F)c1F	-	-	-	-	-	-

High-throughput results (PubChem BioAssay)
